Source: paper PMC3665005 (Gene therapy, 2012)

Test system: luciferase expression in liver
Experiment: HD-stimulated expression after tail vein dosing, luciferase in liver by BLI
Assay type: in vivo, mice
Settings: HD-stimulation, 5 min delay, 1 μg pGL3, 0.8 nmol peptide
Outline: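 Albino ICR mice (three per group) received polyplex (1 μg pGL3, 0.8 nmol PEGylated peptide) in 50 μl HBM (5 mM Hepes, 0.27 M mannitol, pH 7.4) by tail vein. Saline at 9 wt/vol% body weight (1.8-2.25 ml) was given by tail vein over 5 sec. At 24 hrs, liver BLI under 3% isofluorane, 5 min after i.p. D-luciferin (2.4 mg). Mean and standard deviation reported.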

Substance	fold lower gene transfer relative to peptide 4 polyplexes	gene transfer compared with peptide 1 polyplexes (in words)
(Acr-DLys4)3-Acr-DLys-Cys-PEG [4D]	5 fold	–
(Acr-DLys)3-Acr-DLys-Cys-PEG [1D]	–	equivalent
